The source made the active and inactive calls. The calls are words filed in the database; no cut-off is given here.
Tests used:
[1] = system: RAW264.7; test: Cytotoxicity against mouse RAW264.7 cells assessed as cell viability after 24 hrs by MTT assay; assay type: cell-based; conditions: RAW264.7, 24 h, in the assay text read “MTT assay” for “ultra gel clot assay”
Outline: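 RAW 264.7 macrophages (5×10^4 cells/well) exposed 24 h at 37 °C to a range of compound concentrations, then read by MTT reduction to formazan, solubilised in acidic isopropanol. Viability expressed as mean % of untreated cells (n = 4); 1000 U/ml M-CSF as positive control. IC50 derived.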

[2] = system: RAW264.7; test: Effect on inflammatory mediators in LPS-stimulated mouse RAW264.7 cells assessed as nitrite accumulation at 20% IC50 after 24 hrs by Griess assay; assay type: functional
[3] = system: RAW264.7; test: Effect on inflammatory mediators in mouse RAW264.7 cells assessed as nitrite accumulation at 20% IC50 after 24 hrs by Griess assay; assay type: functional
[4] = system: RAW264.7; test: Effect on inflammatory mediators in LPS-stimulated mouse RAW264.7 cells assessed as TNF-alpha accumulation at 20% IC50 after 24 hrs by ELISA; assay type: functional
[5] = system: RAW264.7; test: Effect on inflammatory mediators in mouse RAW264.7 cells assessed as TNF-alpha accumulation at 20% IC50 after 24 hrs by ELISA; assay type: functional
[6] = system: RAW264.7; test: Effect on inflammatory mediators in LPS-stimulated mouse RAW264.7 cells assessed as PGE2 accumulation at 20% IC50 after 24 hrs by ELISA; assay type: functional
[7] = system: RAW264.7; test: Effect on inflammatory mediators in mouse RAW264.7 cells assessed as PGE2 accumulation at 20% IC50 after 24 hrs by ELISA; assay type: functional
[8] = system: RAW264.7; test: Effect on inflammatory mediators in LPS-stimulated mouse RAW264.7 cells assessed as COX-2 accumulation at 20% IC50 after 24 hrs by dot immunoblotting; assay type: functional
Outline: (§1)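 20 µg lysate protein dot-blotted, probed with anti-mouse COX-2 or 5-LO, detected by HRP/OPD and normalised to β-actin.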

[9] = system: RAW264.7; test: Effect on inflammatory mediators in mouse RAW264.7 cells assessed as COX-2 accumulation at 20% IC50 after 24 hrs by dot immunoblotting; assay type: functional; outline: as §1
[10] = system: RAW264.7; test: Effect on inflammatory mediators in LPS-stimulated mouse RAW264.7 cells assessed as 5-LO accumulation at 20% IC50 after 24 hrs by dot immunoblotting; assay type: functional; outline: as §1
[11] = system: RAW264.7; test: Effect on inflammatory mediators in mouse RAW264.7 cells assessed as 5-LO accumulation at 20% IC50 after 24 hrs by dot immunoblotting; assay type: functional; outline: as §1
[12] = Hydroxyl radical scavenging activity assessed as trolox equivalents at 1 uM by ORAC assay; assay type: functional
Outline: (§2)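 β-Phycoerythrin fluorescence decay followed kinetically for 2 h at 37 °C with 1 µM compound, against peroxyl and hydroxyl radicals. One ORAC unit = net protection given by 1.0 µM Trolox.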

[13] = Peroxyl radical scavenging activity assessed as trolox equivalents at 1 uM by ORAC assay; outline: as §2
[14] = Antioxidant activity assessed as superoxide radical scavenging activity; assay type: functional
Outline: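 Non-cellular assay; superoxide generated by oxidation of 50 µM hypoxanthine with 12 mU xanthine oxidase. Scavenging followed as the rate of nitroblue tetrazolium reduction to formazan. SC50 taken from dose-dependent curves of serial dilutions; superoxide dismutase as standard inhibitor.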

[15] = system: RAW264.7; test: Effect on mouse RAW264.7 cell function assessed as FITC-LPS binding to macrophage after 15 mins by fluorimetry; assay type: functional, cell-based
Outline: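 5×10^5 RAW 264.7 cells pre-incubated 15 min at 37 °C with compound in RPMI-1640 plus 10% FBS as the CD14/LBP source. FITC-LPS (200 ng/ml) then added for 1 h. After PBS wash, fluorescence read at ex 485/em 530 nm and median fluorescence intensity reported.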

[16] = system: RAW264.7; test: Induction of phagocytosis in mouse RAW264.7 cells assessed as phagocytic activity against FITC-zymosan after 1 hr by fluorimetry; assay type: functional, cell-based
Outline: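 Cells at 1×10^5/well in phenol red-free RPMI-1640 rested 24 h, then given compound for 1 h. FITC-zymosan added for a further 1 h; cells washed three times and lysed with Triton X-100. Fluorescence read at 485/530 nm and expressed relative to untreated cells (100%).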

[17] = system: RAW264.7; test: Effect on inflammatory mediators in LPS-stimulated mouse RAW264.7 cells assessed as COX-2 accumulation at 20 uM after 24 hrs by dot immunoblotting; assay type: functional
Outline: (§3)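 Cells treated 24 h with 20 µM compound, with or without LPS (1 µg/ml). 20 µg soluble lysate protein dot-blotted onto nitrocellulose and probed with rabbit anti-mouse COX-2 or 5-LO, HRP anti-rabbit secondary and OPD colour. Intensity normalised to β-actin dots; four repeats.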

[18] = system: RAW264.7; test: Effect on inflammatory mediators in mouse RAW264.7 cells assessed as COX-2 accumulation at 20 uM after 24 hrs by dot immunoblotting; assay type: functional; outline: as §3
[19] = system: RAW264.7; test: Effect on inflammatory mediators in LPS-stimulated mouse RAW264.7 cells assessed as 5-LO accumulation at 20 uM after 24 hrs by dot immunoblotting; assay type: functional; outline: as §3
[20] = system: RAW264.7; test: Effect on inflammatory mediators in mouse RAW264.7 cells assessed as 5-LO accumulation at 20 uM after 24 hrs by dot immunoblotting; assay type: functional; outline: as §3

CCOC(=O)COc1nc(-c2ccc3c(c2)CCCC3)cc(-c2ccc(OC)c(OC)c2)c1C#N
IC50 [1]: 26.2 µM
Activity [2]: 388.4 nmol
Activity [3]: 2.65 nmol
Activity [4]: 3945.11 pg
Activity [5]: 66.57 pg
Activity [6]: 2954.2 pg
Activity [7]: 22.4 pg
Activity [8]: 68.7%
Activity [9]: 27.5%
Activity [10]: 79.6%
Activity [11]: 21.9%
Activity [12]: 2.47
Activity [13]: 2.01
SC50 [14]: 55.7 µg/mL

COc1ccc(-c2cc(-c3ccc4c(c3)CCCC4)nc(NCc3ccccc3)c2C#N)cc1OC
IC50 [1]: 4.9 µM
Activity [15]: inactive
Activity [16]: inactive
Activity [2]: 915.9 nmol
Activity [3]: 720.91 nmol
Activity [4]: 5520.55 pg
Activity [5]: 2460.46 pg
Activity [6]: 3010.66 pg
Activity [7]: 31.29 pg
Activity [8]: 99.2%
Activity [9]: 46.3%
Activity [10]: 94.7%
Activity [11]: 30.2%
Activity [12]: 3.54
Activity [13]: 2.95
SC50 [14]: 38.4 µg/mL

CC(C)c1ccc(-c2cc(-c3ccc4c(c3)CCCC4)nc(OCC(=O)NCc3ccccc3)c2C#N)cc1
IC50 [1]: 9.9 µM
Activity [16]: Active
Activity [2]: 32.75 nmol
Activity [3]: 10.19 nmol
Activity [4]: 615.33 pg
Activity [5]: 69.65 pg
Activity [6]: 3260.2 pg
Activity [7]: 48.15 pg
Activity [8]: 20.1%
Activity [9]: 20.6%
Activity [10]: 61.7%
Activity [11]: 21.7%
Activity [12]: 3.44
Activity [13]: 2.22
SC50 [14]: 24.6 µg/mL

CCOC(=O)COc1nc(-c2ccc3c(c2)CCCC3)cc(-c2ccc(C(C)C)cc2)c1C#N
IC50 [1]: > 50 µM
Activity [15]: Active
Activity [16]: Active
Activity [2]: 110.54 nmol
Activity [3]: 3.19 nmol
Activity [4]: 2810.66 pg
Activity [5]: 72.45 pg
Activity [6]: 2870.5 pg
Activity [7]: 50.5 pg
Activity [8]: 31.3%
Activity [9]: 18.7%
Activity [10]: 38.7%
Activity [11]: 11.9%
Activity [12]: 1.05
Activity [13]: 2.36
SC50 [14]: 81.4 µg/mL

COc1ccc(-c2cc(-c3ccc4c(c3)CCCC4)[nH]c(=S)c2C#N)cc1OC
IC50 [1]: 29.4 µM
Activity [2]: 380.12 nmol
Activity [3]: 8.58 nmol
Activity [4]: 4652.4 pg
Activity [5]: 79.18 pg
Activity [6]: 3309.3 pg
Activity [7]: 28.66 pg
Activity [8]: 72.8%
Activity [9]: 12.3%
Activity [10]: 85.4%
Activity [11]: 18.3%
Activity [12]: 0.85
Activity [13]: 0.9
SC50 [14]: 65.4 µg/mL

CC(C)c1ccc(-c2cc(-c3ccc4c(c3)CCCC4)nc(Cl)c2C#N)cc1
IC50 [1]: 8.4 µM
Activity [15]: inactive
Activity [2]: 611.68 nmol
Activity [3]: 439.13 nmol
Activity [4]: 5110.4 pg
Activity [5]: 350.05 pg
Activity [6]: 2870.25 pg
Activity [7]: 45.39 pg
Activity [17]: 80.1%
Activity [18]: 28.7%
Activity [8]: 80.1%
Activity [9]: 28.7%
Activity [19]: 94.6%
Activity [20]: 29.5%
Activity [10]: 94.6%
Activity [11]: 29.5%
Activity [12]: 1.1
Activity [13]: 0.92
SC50 [14]: > 100 µg/mL

Reference: ChEMBL document CHEMBL1153793, “New pyridone, thioxopyridine, pyrazolopyridine and pyridine derivatives that modulate inflammatory mediators in stimulated RAW 264.7 murine macrophage” (Eur J Med Chem, 2009)
